Zone of inhibition data for 1 compound are collected here from ChEMBL document CHEMBL1138564, “Microwave-induced synthesis and anti-microbial activities of 7,10,11,12-tetrahydrobenzo[c]acridin-8(9H)-one derivatives” (2009).

Assay type in all cases: functional
Assay [1] relates to Aspergillus fumigatus. Kind of assay: Antimicrobial activity against Aspergillus fumigatus NCIM 902 at 10 ug/disk after 72 hrs by disk diffusion method. To be noted: NCIM 902, 72 h, read-out: DIZ. In a few lines:
(§1)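 Disc diffusion on Sabouraud's dextrose agar. 100 µl of fungal suspension at 10⁶ CFU/ml is spread on the plate. Discs carry test compounds at two loadings in DMSO; DMSO alone is the negative control. Clotrimazole disc is the positive reference. Plates are incubated at 27 °C for 72 h, and the zone of inhibition diameter is measured.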

For assay [2], the system named is Lipomyces lipofer. Kind of assay: Antimicrobial activity against Lipomyces lipofer NCIM 3252 at 10 ug/disk after 72 hrs by disk diffusion method. To be noted: NCIM 3252, 72 h, read-out: DIZ. In a few lines:
as §1
A general note: Agar diffusion results depend on both activity and mobility in agar.

In assay [3] the test system is Penicillium chrysogenum. Kind of assay: Antimicrobial activity against Penicillium chrysogenum NCIM 707 at 10 ug/disk after 72 hrs by disk diffusion method. To be noted: NCIM 707, 72 h, read-out: DIZ. Summed up:
as §1

In assay [4] the test system is Aspergillus niger. Kind of assay: Antimicrobial activity against Aspergillus niger NCIM 902 at 10 ug/disk after 72 hrs by disk diffusion method. To be noted: NCIM 902, 72 h, read-out: DIZ. In a few lines:
as §1

Assay [5] deals with Rhodotorula mucilaginosa. In words: Antimicrobial activity against Rhodotorula rubra NCIM 3174 at 10 ug/disk after 72 hrs by disk diffusion method. To be noted: NCIM 3174, 72 h, read-out: DIZ. Summed up: (§2)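 Clotrimazole reference disc at 10 µg/disc. Fungal inoculum of 100 µl at 10⁶ CFU/ml was spread on Sabouraud's dextrose agar and incubated at 27 °C for 72 h. The read-out was inhibition zone diameter.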

Assay [6] relates to Aspergillus parasiticus. In words: Antimicrobial activity against Aspergillus parasiticus NCIM 904 at 10 ug/disk after 72 hrs by disk diffusion method. Conditions: NCIM 904, 72 h, read-out: DIZ. Summed up:
as §1

Assay [7] concerns Aspergillus flavus. In words: Antimicrobial activity against Aspergillus flavus NCIM 902 at 10 ug/disk after 72 hrs by disk diffusion method. Conditions: NCIM 535, 72 h, in the assay text read “NCIM 535” for “NCIM 902”, read-out: DIZ. Summed up: as §1
In assay [8] the test system is Trichoderma viride. In words: Antimicrobial activity against Trichoderma viride NCIM 1195 at 10 ug/disk after 72 hrs by disk diffusion method. Conditions: NCIM 1195, 72 h, read-out: DIZ. Summed up: as §2

In the case of `Clc1ccccc1C(c1ccccc1)(c1ccccc1)n1ccnc1` [CLOTRIMAZOLE], the zone of inhibition at 10 µg/disc in assay [1] turned out to be 18 mm; in assay [2], 18 mm; in assay [3], 21 mm; in assay [4] it was 16 mm; in assay [5], 17 mm; in assay [6], 18 mm. Besides, the zone of inhibition at 10 µg/disc came out at 16 mm in assay [7] and 19 mm in assay [8].
